The results in this text go back to PubChem BioAssay.

Calls of active or inactive are those of the source.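 How the source made its calls, unless noted: active means visually confirmed hit in the image check and inhibition above 20%; inconclusive means visually confirmed hit but inhibition not above 20%; inactive means no visual hit in the image check.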

Test [1] in a line: inhibitors of TNFa-induced NFkB p65 translocation, primary screen, imaging, HUVEC, MLSMR starter and 10KST1 sets (AID 438;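 active means inhibition above 20% together with a positive visual image hit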;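 further: compound added about 3h40 before a 20 min TNFalpha stimulation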;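 on inhibition: signal is the nuclear over cytoplasmic p65 intensity ratio per well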). The settings on record: HUVEC TNFa-induced p65 nuclear translocation; cell count: measured here: nuclei count (cytotoxicity indicator), at 2.08 µM; inhibition: at 2 µM, stronger effect = higher value, 0% TNFa-plus-vehicle, 100% no-TNFa wells.
Test [2] in a line: endothelial E-selectin expression blockers – imaging, HUVEC, immunofluorescence, MLSMR starter and 10KST1 sets, primary screen (AID 487).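 On inhibition: signal is fraction of cell area covered by stained E-selectin grains.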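 On nuclei count: 100% = median nuclei count of all wells on the same plate.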 Conditions: HUVEC TNFalpha-induced E-selectin immunofluorescence imaging, at 2 µM; inhibition: stronger effect = higher value; nuclei count: measured here: cell number, toxicity.
The nature of test [3]: Primary imaging screen for DUSP6 inhibitors that restore phospho-Erk in transfected HeLa cells, chemical complementation (AID 609;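 active means compounds giving at least 50% inhibition in the cell-based MKP-3 phosphatase rescue imaging test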;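 on inhibition: phospho-Erk level distribution per well compared with pooled transfected vehicle control wells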). The settings on record: HeLa MKP-3 transfected, phospho-Erk imaging KS statistic, at 10 µM, cells stimulated with TPA for 15 min.
Test [4] concerns the target Dual specificity protein phosphatase 6 (Homo sapiens) (UniProt Q16828). The description is as above. The settings on record: HeLa MKP-3 transfected, phospho-Erk imaging KS statistic; at 10 µM; stronger effect = higher value; cells stimulated with TPA for 15 min.
In test [5] the target is Voltage-gated potassium channel subunit beta-2 (Rattus norvegicus) (UniProt P62483). In words: inhibitors of rat Kvbeta2 reductase activity – biochemical, NADPH fluorescence, primary screen (AID 622;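 active means fluorescence slope higher than the sample average by over 3 SD, cut at about -0.22 in these data, passing the limit was not always enough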;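 further: slope of raw intensity against log time taken from 70 to 1610 s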). Conditions: recombinant KvBeta, 4-cyanobenzaldehyde reduction, at 10 µM, stronger effect = higher value.
Test [6] shares this target. As to the kind of experiment: enhancers of rat Kvbeta2 NADPH turnover – biochemical, NADPH fluorescence, primary screen (AID 623;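 active means NADPH fluorescence slope more negative than the mean of all samples by about 3 SD, 99.7% confidence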;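 further: fluorescence intensity change per second fitted from 20 to 320 s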). Conditions: Recombinant KvBeta, NADPH fluorescence decrease slope, 10 min; at 10 µM; stronger effect = lower value.
Test [7] addresses Alpha-2C adrenergic receptor (Homo sapiens) (UniProt P18825). In words: compounds altering alpha2C-coupled GIRK flux – cell-based, HEK293 alpha2C/GIRK1/2, thallium flux, primary screen (AID 624;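 active means fluorescence slope after compound addition differing from the mean of all screened samples at 99.7% confidence, in either direction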;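 further: slope of fluorescence ratio to pre-addition baseline per second over 15 to 24 s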). Conditions: thallium flux BTC fluorescence, at 10 µM, actives lie on both sides.
The nature of test [8]: inhibitors of larval lipid processing in zebrafish, primary screen, whole organism, PED6 fluorescence, gall bladder and intestine (AID 686;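 active means a full or partial loss of lipid-probe fluorescence in the fish gall bladder, intestine or both, judged by eye; inactive means no fluorescence loss, or compound toxic to the fish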;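 further: larvae 5 to 7 days old with five fish per well; signal comes from phospholipase A2 cleavage of quenched PED6 carried via bile; overnight exposure to compound and PED6 before scoring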). Conditions: Zebrafish larvae PED6 lipid processing, fluorescence scoring; screened at 20 µM (by protocol). In outline:
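System: live zebrafish larvae aged 5-7 days, whole organism; measure: graded gall bladder and intestinal fluorescence inhibition per well; incubation: overnight exposure; reagent: ingested quenched lipid PED6 at 100 nM; signal: By-eye fluorescence microscopy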

The nature of test [9]: loss of swimming-algae plug formation – whole organism, Chlamydomonas reinhardtii, WT vs cilia-less mutant, absorbance, 96-well, primary screen (AID 463189;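 active means inhibition at or above 50% relative to wild type and mutant plate controls; inactive means inhibition below 50%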;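 further: 0% = wild type cc124 cells in DMSO and 100% = ciliumless bld1 mutant cells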). Conditions: Chlamydomonas reinhardtii gravitaxis, OD600 absorbance, 2 days; at 10 µM; stronger effect = higher value.
[10] abbreviates: measured here: cell density z-score.
[11] abbreviates: measured here: nuclear c-Myc green intensity z-score.
Where [12] appears, read: measured here: nuclear pErk red intensity z-score, stronger effect = higher value.

Sequence of Voltage-gated potassium channel subunit beta-2 (Rattus norvegicus) (P62483 whole entry, looked up): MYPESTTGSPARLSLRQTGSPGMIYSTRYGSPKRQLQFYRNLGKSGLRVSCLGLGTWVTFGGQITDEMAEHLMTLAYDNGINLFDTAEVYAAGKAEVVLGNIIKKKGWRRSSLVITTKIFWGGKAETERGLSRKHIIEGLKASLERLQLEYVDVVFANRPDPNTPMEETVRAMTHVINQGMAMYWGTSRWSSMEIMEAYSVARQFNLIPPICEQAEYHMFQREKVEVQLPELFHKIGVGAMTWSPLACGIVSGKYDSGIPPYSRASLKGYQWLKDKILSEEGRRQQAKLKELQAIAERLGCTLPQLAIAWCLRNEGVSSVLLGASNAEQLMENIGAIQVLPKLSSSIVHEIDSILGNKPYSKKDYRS
Sequence of Dual specificity protein phosphatase 6 (Homo sapiens) (Q16828 whole entry, looked up): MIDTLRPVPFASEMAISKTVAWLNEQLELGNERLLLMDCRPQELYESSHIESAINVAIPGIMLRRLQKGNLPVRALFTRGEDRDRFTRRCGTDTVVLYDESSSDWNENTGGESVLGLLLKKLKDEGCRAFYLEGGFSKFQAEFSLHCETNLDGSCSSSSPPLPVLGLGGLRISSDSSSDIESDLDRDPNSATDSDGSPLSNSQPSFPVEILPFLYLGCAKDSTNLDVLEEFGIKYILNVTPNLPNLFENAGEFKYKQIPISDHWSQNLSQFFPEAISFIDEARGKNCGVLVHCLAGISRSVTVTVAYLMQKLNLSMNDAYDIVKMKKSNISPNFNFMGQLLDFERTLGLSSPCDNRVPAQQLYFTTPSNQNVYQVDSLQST
Sequence of Alpha-2C adrenergic receptor (Homo sapiens) (P18825 whole entry, looked up): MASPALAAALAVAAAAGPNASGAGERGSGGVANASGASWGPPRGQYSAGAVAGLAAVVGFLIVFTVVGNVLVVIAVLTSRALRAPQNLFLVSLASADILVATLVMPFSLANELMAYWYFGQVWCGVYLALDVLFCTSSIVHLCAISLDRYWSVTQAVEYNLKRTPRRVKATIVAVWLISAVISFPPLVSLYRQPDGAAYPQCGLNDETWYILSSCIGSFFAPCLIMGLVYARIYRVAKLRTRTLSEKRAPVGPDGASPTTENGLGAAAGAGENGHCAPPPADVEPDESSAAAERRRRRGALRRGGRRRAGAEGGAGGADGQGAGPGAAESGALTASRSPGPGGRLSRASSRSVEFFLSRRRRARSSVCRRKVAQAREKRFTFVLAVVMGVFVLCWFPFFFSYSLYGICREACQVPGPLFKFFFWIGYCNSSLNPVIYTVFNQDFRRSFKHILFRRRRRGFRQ

In general, inhibition refers to the change of the read-out against control, counted positive when it falls. Regarding `Clc1ccccc1CSc1nnc(-c2ccco2)c(-c2ccco2)n1`, in [1], the cell count was determined as 554. Further, the inhibition in test [1] was -6.9% (inactive); in [2], -21.1% (inactive); in test [4] it was -10.5% (inactive); in test [9] it was 19.9% (inactive). The same molecule gave a nuclei count in [2] of 157%. The z-score in [3] (setting [10]) was -1.8; in test [3] (setting [11]), 0.808; in test [3] (setting [12]), 0.169. Besides, in [5], the fluorescence slope is -0.407 (inactive). The NADPH fluorescence slope in test [6] was -1.8e-05 (inactive). For the same molecule, in [7], the slope was 0.00446 (inactive). Besides, the molecule was classed as inactive in test [8].

Turning to `ONC(=Nc1ccccc1)C(=Nc1ccccc1)NO`, the cell count in test [1] turned out to be 348. In addition, the inhibition in test [1] was -0.3% (inactive); in test [2] it was -28.3% (inactive); in test [4], 17% (inactive); in [9], 25.5% (inactive). For the same molecule, the nuclei count in [2] amounted to 100%. In addition, the values for the z-score in [3] (setting [10]), in [3] (setting [11]) and in test [3] (setting [12]) were 1.37, 1.46 and 0.663, respectively. Further, in test [5], the fluorescence slope is -0.542 (inactive). Also, in test [6], the NADPH fluorescence slope was -6e-05 (inactive). For the same molecule, the slope in test [7] is 0.00535 (inactive). Besides, the outcome in test [8] was inactive.

As for `COC(=O)c1ccc(CSc2ncnc3c2sc2nc(N4CCOCC4)c4c(c23)CCCC4)o1`, the cell count in [1] worked out at 565. The inhibition in test [1] was -11.6% (inactive); in test [2] it was 7.4% (inactive); in test [4], 1.48% (inactive); in test [9] it was -7.35% (inactive). The molecule also yielded a nuclei count in [2] of 164%. For the same molecule, the z-score is 0.509 in test [3] (setting [10]), -1.97 in [3] (setting [11]) and -0.0919 in [3] (setting [12]). In addition, the fluorescence slope in test [5] was -0.237 (inactive). The NADPH fluorescence slope in [6] is -1e-05 (inactive). Moreover, the slope in test [7] is 0.00899 (inactive). In addition, the call in test [8] was inactive.

Regarding `COc1ccc2[nH]c(C)c(C(=O)CN3CC(C)OC(C)C3)c2c1` (centres undefined), the cell count in test [1] amounted to 551. Also, the inhibition is -0.3% (inactive) in test [1], -1% (inactive) in test [2], 3.5% (inactive) in [4] and 7.59% (inactive) in test [9]. The molecule also returned a nuclei count in [2] of 143%. The z-score in [3] (setting [10]) is -0.788; in test [3] (setting [11]), 1.62; in [3] (setting [12]), -0.00446. Also, the fluorescence slope in test [5] is -0.194 (inactive). Moreover, the NADPH fluorescence slope in test [6] was 2.2e-05 (inactive). For the same molecule, the slope in [7] was 0.00534 (inactive). Besides, the molecule was called inactive in test [8].

With `Cn1c(SCC(=O)N2CCOCC2)nnc1-c1ccc(Cl)cc1Cl`, in test [1], the cell count worked out at 359. Moreover, the inhibition was -9.4% (inactive) in test [1], -17.3% (inactive) in [2], 1.75% (inactive) in test [4] and -14.7% (inactive) in test [9]. In [2], this molecule yielded a nuclei count of 101%. The z-score in [3] (setting [10]) was 0.947; in test [3] (setting [11]), -0.186; in test [3] (setting [12]), -0.938. Moreover, the fluorescence slope in [5] was -0.453 (inactive). The NADPH fluorescence slope in test [6] was 1.1e-05 (inactive). Also, the slope in [7] is 0.00668 (inactive). Further, in [8], the result was inactive.

Regarding `O=S(=O)(c1ccccc1)N1CCC(N2CCCCCC2)CC1`, the cell count in test [1] was 360. The inhibition is -15.1% (inactive) in [1], -30.4% (inactive) in [2], -8.95% (inactive) in [4] and 32.5% (inactive) in [9]. For the same molecule, the nuclei count in test [2] came out at 107%. Moreover, the results for the z-score in test [3] (setting [10]), in test [3] (setting [11]) and in test [3] (setting [12]) were -1.31, -0.622 and 0.193, respectively. In test [5], the fluorescence slope is -0.39 (inactive). Moreover, the NADPH fluorescence slope in test [6] is 2.7e-05 (inactive). For the same molecule, the slope in [7] was 0.00532 (inactive). In [8], the molecule was classed as inactive.

On to `COCCCNc1nc2c(c(=O)n(C)c(=O)n2C)n1Cc1cccc(OC)c1`, for which the cell count in test [1] was determined as 434. Further, the inhibition was -9.7% (inactive) in [1], -93.1% (inactive) in test [2], 4.37% (inactive) in test [4] and -3.39% (inactive) in test [9]. In test [2], this molecule registered a nuclei count of 190%. The z-score in test [3] (setting [10]) is 2.25; in test [3] (setting [11]) it was -1.46; in test [3] (setting [12]), -1.41. The fluorescence slope in test [5] is -0.325 (inactive). In [6], the NADPH fluorescence slope was 1.1e-05 (inactive). In addition, the slope in [7] is 0.00428 (inactive). Moreover, in test [8], the call was inactive.

Turning to `Cc1nnc(SCc2nc3ccccc3[nH]2)s1`, the cell count in [1] amounted to 417. The inhibition in [1] was -9.9% (inactive); in [2] it was -178% (inactive); in test [4], -5.89% (inactive); in [9] it was 9.63% (inactive). In addition, the nuclei count in [2] is 172%. The z-score in [3] (setting [10]) is 1.08; in test [3] (setting [11]), -0.712; in [3] (setting [12]), -0.186. For the same molecule, the fluorescence slope in [5] was -0.368 (inactive). In test [6], the NADPH fluorescence slope is -5.3e-05 (inactive). Besides, the slope in test [7] was 0.00478 (inactive). Further, in test [8], the result was inactive.

Consider `COc1ccc(C2=Nn3c(nnc3-c3cccnc3)SC2)cc1OC`, for which the cell count in test [1] stood at 614. Besides, the inhibition in test [1] was -5.8% (inactive); in test [2], -109% (inactive); in [4], -7.86% (inactive); in test [9] it was 2.3% (inactive). Besides, in test [2], the nuclei count turned out to be 152%. The z-score is -0.53 in [3] (setting [10]), 0.48 in test [3] (setting [11]) and 0.0126 in test [3] (setting [12]). In addition, in test [5], the fluorescence slope is -0.398 (inactive). The NADPH fluorescence slope in test [6] is -0.000172 (inactive). Further, the slope in test [7] was 0.00709 (inactive). Also, in [8], the call was inactive.

As to `COC(=O)CN(c1cc(OC)ccc1OC)S(=O)(=O)c1ccc(OC)c(OC)c1`, the cell count in test [1] is 365. The inhibition was -5% (inactive) in test [1], -37.1% (inactive) in test [2], -2.59% (inactive) in test [4] and -0.193% (inactive) in test [9]. The nuclei count in [2] was 130%. Also, the z-score in test [3] (setting [10]) is -0.822; in test [3] (setting [11]), 0.297; in [3] (setting [12]), -0.958. Moreover, the fluorescence slope in test [5] is -0.417 (inactive). For the same molecule, in [6], the NADPH fluorescence slope is -0.000193 (inactive). In test [7], the slope was 0.00438 (inactive). Besides, the molecule was called inactive in test [8].

For the molecule `CCOC(=O)c1cc2cc(OC)ccc2[nH]1`, the cell count in test [1] turned out to be 596. Also, the inhibition in [1] was -5.3% (inactive); in test [2], -44.6% (inactive); in test [4], 5.57% (inactive); in [9], 26.5% (inactive). This molecule also had a nuclei count in [2] of 87.4%. The z-score is -0.384 in [3] (setting [10]), 1.83 in [3] (setting [11]) and 0.163 in test [3] (setting [12]). Moreover, the fluorescence slope in test [5] was -0.497 (inactive). Further, the NADPH fluorescence slope in [6] is -9.6e-05 (inactive). For the same molecule, the slope in test [7] is 0.00467 (inactive). The molecule was called inactive in test [8].

In the case of `CC(C)C1C(C#N)=C(N)Oc2n[nH]c(C(C)(C)C)c21` (centres undefined), in test [1], the cell count amounted to 391. Moreover, the inhibition was -8.2% (inactive) in [1], -118% (inactive) in [2], -2.91% (inactive) in [4] and -1.5% (inactive) in [9]. In [2], the nuclei count amounted to 157%. Moreover, the z-score in [3] (setting [10]) is 0.159; in [3] (setting [11]) it was 1.21; in test [3] (setting [12]) it was -1.21. Further, the fluorescence slope in test [5] was -0.429 (inactive). The NADPH fluorescence slope in test [6] was -4.6e-05 (inactive). In test [7], the slope was 0.00626 (inactive). For the same molecule, the molecule was classed as inactive in [8].

As to `COc1ccc(C=NCCCN2CCOCC2)cc1`, in [1], the cell count worked out at 638. The inhibition was -9.5% (inactive) in [1], -363% (inactive) in test [2], -0.159% (inactive) in [4] and -6.33% (inactive) in test [9]. The molecule also gave a nuclei count in test [2] of 165%. Further, the figures for the z-score in test [3] (setting [10]), in [3] (setting [11]) and in test [3] (setting [12]) were -1.79, -1.02 and 1.46, respectively. Further, the fluorescence slope in test [5] is -0.486 (inactive). In addition, in test [6], the NADPH fluorescence slope is -8.5e-05 (inactive). The slope in test [7] was 0.00493 (inactive). Also, in test [8], the result was inactive.
